The results in this text go back to ChEMBL document CHEMBL1149713, “1,2,4-benzothiadiazine linked pyrrolo[2,1-c][1,4]benzodiazepine conjugates: synthesis, DNA-binding affinity and cytotoxicity” (Bioorg Med Chem Lett, 2007).

Structures are written as SMILES.

The subject of one assay is HOP-62. Put plainly: Cytotoxicity against human Hop62 cells.
Conditions: not given
The assay is classed as functional, cell-based. The essentials:
(§1)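 Sulforhodamine B (SRB) assay in human cancer cell lines: lung (A549, Hop62), breast (Zr-75-1), oral (DWD, KB, Gurav), prostate (PC3). IC50 in µM, mean of three determinations. Adriamycin as reference. Where IC50 was not reached within the concentrations tested, no value is given.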
Take `COc1cc2c(cc1OCCCCN1CCN(C3=NS(=O)(=O)c4ccccc4N3C(C)C)CC1)N=C[C@@H]1CCCN1C2=O`: 343 µM corresponded to half-maximal inhibition (IC50).
On the same count and under the same terms, to `COc1cc2c(cc1OCCCCN1CCN(C3=NS(=O)(=O)c4ccccc4N3c3ccccc3)CC1)N=C[C@@H]1CCCN1C2=O` belongs 369 µM; to `COc1cc2c(cc1OCCCCCN1CCN(C3=NS(=O)(=O)c4ccccc4N3C(C)C)CC1)N=C[C@@H]1CCCN1C2=O`, 27.9 µM.

System in a further assay: not listed separately
Description: Cytotoxicity against human DWD cells. The format is functional, cell-based.
Conditions: not given
Summed up:
as §1
In the case of `COc1cccc2c1C(=O)c1c(O)c3c(c(O)c1C2=O)C[C@@](O)(C(=O)CO)C[C@@H]3O[C@H]1C[C@H](N)[C@H](O)[C@H](C)O1` [DOXORUBICIN], the half-maximal inhibitory concentration (IC50) – broadly, the concentration that gives 50% inhibition – worked out at 24.9 µM.
Still for that read-out and setting: to `COc1cc2c(cc1OCCCCCN1CCN(C3=NS(=O)(=O)c4ccccc4N3C(C)C)CC1)N=C[C@@H]1CCCN1C2=O` belongs 27.7 µM.

The test system of another assay is DNA. Description: Binding affinity to calf thymus DNA at 20 uM after 36 hrs by thermal denaturation assay. The assay is classed as nucleic-acid assay. The following applies: Bos taurus.
For `COc1cc2c(cc1OCCCCN1CCN(C3=NS(=O)(=O)c4ccccc4N3C(C)C)CC1)N=C[C@@H]1CCCN1C2=O`, the ΔTm (as a rule, the change in melting temperature against a reference sample) came out at 4.3 °C.
Same read-out and setting: next, `COc1cc2c(cc1OCCCCN1CCN(C3=NS(=O)(=O)c4ccccc4N3c3ccccc3)CC1)N=C[C@@H]1CCCN1C2=O`: 4.1 °C; `COc1cc2c(cc1OCCCCCN1CCN(C3=NS(=O)(=O)c4ccccc4N3C(C)C)CC1)N=C[C@@H]1CCCN1C2=O`: 6.7 °C.
Still for that read-out and setting: next, `COc1cc2c(cc1OCCCCCN1CCN(C3=NS(=O)(=O)c4ccccc4N3c3ccccc3)CC1)N=C[C@@H]1CCCN1C2=O`: 4.6 °C.
Same read-out and setting: to `COc1cc2c(cc1O)N=C[C@@H]1CCCN1C2=O` belongs 0.7 °C.

System in a further assay: not listed separately
Description: Cytotoxicity against human Gurav cells.
Conditions: not given
The assay is classed as functional, cell-based. Summed up: as §1
In the case of `COc1cc2c(cc1OCCCCCN1CCN(C3=NS(=O)(=O)c4ccccc4N3C(C)C)CC1)N=C[C@@H]1CCCN1C2=O`, the IC50 was 26.5 µM.
On the same count and under the same terms, to `COc1cc2c(cc1OCCCCCN1CCN(C3=NS(=O)(=O)c4ccccc4N3c3ccccc3)CC1)N=C[C@@H]1CCCN1C2=O` belongs 356 µM.

For another assay, the system named is DNA. Put plainly: Binding affinity to calf thymus DNA at 20 uM after 18 hrs by thermal denaturation assay. The assay is classed as nucleic-acid assay. The following applies: Bos taurus.
Turning to `COc1cc2c(cc1OCCCCN1CCN(C3=NS(=O)(=O)c4ccccc4N3C(C)C)CC1)N=C[C@@H]1CCCN1C2=O`, the ΔTm was 4.2 °C.
In the case of `COc1cc2c(cc1OCCCCN1CCN(C3=NS(=O)(=O)c4ccccc4N3c3ccccc3)CC1)N=C[C@@H]1CCCN1C2=O`, the ΔTm is 4.1 °C.
Turning to `COc1cc2c(cc1OCCCCCN1CCN(C3=NS(=O)(=O)c4ccccc4N3C(C)C)CC1)N=C[C@@H]1CCCN1C2=O`, the ΔTm was 6.4 °C.
On the same count and under the same terms, next, `COc1cc2c(cc1OCCCCCN1CCN(C3=NS(=O)(=O)c4ccccc4N3c3ccccc3)CC1)N=C[C@@H]1CCCN1C2=O`: 4.4 °C; `COc1cc2c(cc1O)N=C[C@@H]1CCCN1C2=O`: 0.7 °C.

The subject of a further assay is ZR-75-1. Put plainly: Cytotoxicity against human Zr75-1 cells. The format is functional, cell-based.
Conditions: not given
The essentials: as §1
With `COc1cc2c(cc1OCCCCN1CCN(C3=NS(=O)(=O)c4ccccc4N3C(C)C)CC1)N=C[C@@H]1CCCN1C2=O`, half-maximal inhibition (IC50) was put at 2.24 µM.
Still for that read-out and setting: next, `COc1cc2c(cc1OCCCCN1CCN(C3=NS(=O)(=O)c4ccccc4N3c3ccccc3)CC1)N=C[C@@H]1CCCN1C2=O`: 0.15 µM.
The same measure, in the same setting: to `COc1cccc2c1C(=O)c1c(O)c3c(c(O)c1C2=O)C[C@@](O)(C(=O)CO)C[C@@H]3O[C@H]1C[C@H](N)[C@H](O)[C@H](C)O1` [DOXORUBICIN] belongs 2.32 µM; to `COc1cc2c(cc1OCCCCCN1CCN(C3=NS(=O)(=O)c4ccccc4N3C(C)C)CC1)N=C[C@@H]1CCCN1C2=O`, 0.12 µM.

For the next assay, the system named is PC-3. Put plainly: Cytotoxicity against human PC3 cells. The format is functional, cell-based.
Conditions: not given
Summed up: as §1
As to `COc1cc2c(cc1OCCCCN1CCN(C3=NS(=O)(=O)c4ccccc4N3c3ccccc3)CC1)N=C[C@@H]1CCCN1C2=O`, the IC50 was determined as 357 µM.
`COc1cccc2c1C(=O)c1c(O)c3c(c(O)c1C2=O)C[C@@](O)(C(=O)CO)C[C@@H]3O[C@H]1C[C@H](N)[C@H](O)[C@H](C)O1` [DOXORUBICIN]: it took 2.26 µM to reach half-maximal inhibition (IC50). Against the preceding compound, the IC50 is about 160-fold lower.
Same read-out and setting: next, `COc1cc2c(cc1OCCCCCN1CCN(C3=NS(=O)(=O)c4ccccc4N3C(C)C)CC1)N=C[C@@H]1CCCN1C2=O`: 27.8 µM; `COc1cc2c(cc1OCCCCCN1CCN(C3=NS(=O)(=O)c4ccccc4N3c3ccccc3)CC1)N=C[C@@H]1CCCN1C2=O`: 2.35 µM.

The subject of another assay is KB. Description: Cytotoxicity against human KB cells. The assay is classed as functional, cell-based.
Conditions: not given
Summed up: as §1
As to `COc1cc2c(cc1OCCCCN1CCN(C3=NS(=O)(=O)c4ccccc4N3C(C)C)CC1)N=C[C@@H]1CCCN1C2=O`, the midpoint of inhibition, the IC50, lay at 26.1 µM.
The compound `COc1cc2c(cc1OCCCCN1CCN(C3=NS(=O)(=O)c4ccccc4N3c3ccccc3)CC1)N=C[C@@H]1CCCN1C2=O` came in with a concentration for half-maximal inhibition (IC50) of 29.4 µM.
On the same count and under the same terms, to `COc1cccc2c1C(=O)c1c(O)c3c(c(O)c1C2=O)C[C@@](O)(C(=O)CO)C[C@@H]3O[C@H]1C[C@H](N)[C@H](O)[C@H](C)O1` [DOXORUBICIN] belongs 0.17 µM.
On the same count and under the same terms, to `COc1cc2c(cc1OCCCCCN1CCN(C3=NS(=O)(=O)c4ccccc4N3C(C)C)CC1)N=C[C@@H]1CCCN1C2=O` belongs 2.43 µM.
`COc1cc2c(cc1OCCCCCN1CCN(C3=NS(=O)(=O)c4ccccc4N3c3ccccc3)CC1)N=C[C@@H]1CCCN1C2=O` came in with an IC50 of 2.3 µM.

A further assay has as its system A549. Description: Cytotoxicity against human A549 cells.
Conditions: not given
The assay is classed as functional, cell-based. Summed up:
as §1
As to `COc1cc2c(cc1OCCCCCN1CCN(C3=NS(=O)(=O)c4ccccc4N3C(C)C)CC1)N=C[C@@H]1CCCN1C2=O`, the IC50 turned out to be 30.3 µM.
Same read-out and setting: to `COc1cc2c(cc1OCCCCCN1CCN(C3=NS(=O)(=O)c4ccccc4N3c3ccccc3)CC1)N=C[C@@H]1CCCN1C2=O` belongs 30.2 µM.
